Laboratory results taken from ChEMBL document CHEMBL1152242, “Aldehydic components of cinnamon bark extract suppresses RANKL-induced osteoclastogenesis through NFATc1 downregulation” (Bioorg Med Chem, 2008).
pIC50: −log10 of the molar value. The source made the active and inactive calls. The calls are words filed in the database; no cut-off is given here.

How the values were obtained:
[1] = system: RAW264.7; experiment: Inhibition of multinucleated cell formation in RANKL-stimulated mouse RAW264.7 cells after 3 days by TRAP staining; type: functional, cell-based
How it was run: (§1)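 RAW264.7 cells in α-MEM with RANKL, with or without compound, cultured 3 days at 37 °C, 5% CO2. Fixed in acetone/citrate for 30 s, then TRAP-stained with a kit. TRAP+ cells with ≥4 nuclei scored as MNCs by light microscopy, counting four fields, repeated four times. Relative MNC number reported as mean ± SD of triplicates; ANOVA with Dunnett's test.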

[2] = system: RAW264.7; experiment: Inhibition of NFATc1 expression in RANKL-stimulated mouse RAW264.7 cells after 48 hrs by immunoblotting; type: functional, cell-based
How it was run: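 RAW264.7 cells in α-MEM cultured with RANKL plus test compound for 48 h. Lysates in HEPES pH 7.8/NaCl/EDTA/MgCl2/DTT buffer with protease inhibitors, run on 8% SDS-PAGE and transferred to nitrocellulose. Blocked in 5% milk/PBS-Tween, then anti-NFATc1 primary overnight at 4 °C with GAPDH as loading control. Detected with HRP secondary and ECL.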

[3] = system: RAW264.7; experiment: Inhibition of osteoclastogenesis in RANKL-stimulated mouse RAW264.7 cells at 1 to 2 uM; type: functional, cell-based
[4] = system: RAW264.7; experiment: Inhibition of bone resorption by mature osteoclast in RANKL-stimulated mouse RAW264.7 cells at 2 uM pretreated for 1 hr measured after 8 days; type: functional
How it was run: (§2)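 RAW264.7 cells pretreated with compound for 1 h, then RANKL (50 ng/ml) added on calcium phosphate apatite-coated plates. Incubated 8 days, then 5% sodium hypochlorite for 5 min, washed, dried and photographed. Total resorbed pit area (mm²) given as mean ± SD of triplicates.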

[5] = system: RAW264.7; experiment: Inhibition of NF-kappaB activation transfected in RANKL-stimulated mouse RAW264.7 cells at 1 to 2 uM; type: cell-based
[6] = system: RAW264.7; experiment: Inhibition of bone resorption by mature osteoclast in RANKL-stimulated mouse RAW264.7 cells pretreated for 1 hr measured after 8 days; type: functional, cell-based; how it was run: as §2
[7] = target: T1, Nuclear factor of activated T-cells, cytoplasmic 1 (Mus musculus) (UniProt O88942); experiment: Inhibition of NFATc1 pathway in RANKL-stimulated mouse RAW264.7 cells at 1 to 2 uM; type: cell-based
T1 sequence (whole entry): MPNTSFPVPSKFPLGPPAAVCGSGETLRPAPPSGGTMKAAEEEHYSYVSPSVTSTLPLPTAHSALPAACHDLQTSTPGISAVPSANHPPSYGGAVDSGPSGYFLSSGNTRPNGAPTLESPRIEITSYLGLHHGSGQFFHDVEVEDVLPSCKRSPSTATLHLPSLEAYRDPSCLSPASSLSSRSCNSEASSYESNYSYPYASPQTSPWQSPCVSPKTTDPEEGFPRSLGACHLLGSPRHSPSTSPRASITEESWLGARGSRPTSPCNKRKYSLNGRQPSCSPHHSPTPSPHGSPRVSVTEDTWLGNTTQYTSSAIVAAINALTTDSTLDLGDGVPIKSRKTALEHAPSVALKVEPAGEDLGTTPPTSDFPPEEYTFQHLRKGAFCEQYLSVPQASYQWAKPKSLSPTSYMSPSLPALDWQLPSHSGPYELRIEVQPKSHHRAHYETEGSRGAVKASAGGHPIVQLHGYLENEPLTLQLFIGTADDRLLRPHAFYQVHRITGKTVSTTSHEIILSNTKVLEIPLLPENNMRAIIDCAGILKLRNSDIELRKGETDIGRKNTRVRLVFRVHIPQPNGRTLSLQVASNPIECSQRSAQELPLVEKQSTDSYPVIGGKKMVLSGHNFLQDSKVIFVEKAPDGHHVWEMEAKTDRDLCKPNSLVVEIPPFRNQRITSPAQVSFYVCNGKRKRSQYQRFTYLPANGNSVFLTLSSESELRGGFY

[8] = Inhibition of NF-kappaB transfected in LPS-stimulated mouse RAW264.7 cells; type: cell-based
[9] = system: RAW264.7; experiment: Inhibition of multinucleated cell formation in RANKL-stimulated mouse RAW264.7 cells at 0.5 to 2 uM after 3 days by TRAP staining; type: functional, cell-based; how it was run: as §1

Row | SMILES | Activity [1] | Activity [2] | Activity [3] | inhibition at 2 µM [4] [%] | Activity [5] | Activity [6] | Activity [7] | pIC50 [8] | Activity [9]
1 | O=C(O)/C=C/c1ccccc1 | inactive | – | – | – | – | – | – | – | –
2 | OC/C=C/c1ccccc1 | inactive | – | – | – | – | – | – | – | –
3 | COc1ccccc1/C=C/C=O | – | Active | Active | 95 | inactive | Active | Active | 4.51 | Active
4 | O=C/C=C/c1ccccc1 [CINNAMALDEHYDE] | – | Active | – | – | – | Active | – | 4.37 | Active
